Source: article PMC3178738 (Bioconjugate chemistry, 2011)
“Also recorded” adds a separate entry of the source. Values belong to the substance of their own block, whether it stands above or below them.

Assays:
[1] = Stability of the aluminum chelates in PBS; format: physicochemical; conditions: chemical stability, pH 7.4, 37 °C
Method in brief: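 Al–OH and Al–F chelates of the test chelator, made by reacting it with AlCl3 or AlF3, were incubated in PBS, pH 7.4, at 37 °C. Aluminum loss (demetalation) was followed by RP-HPLC at 3 h, 12 h and 24 h.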

[2] = animal studies, cited from earlier work

- time stable in PBS [1]: over 24 h
Substance: AlF(NODA-MPAA) [compound 3]
- loss of aluminum (demetalation) ([1]; 24 h, RP-HPLC): no detectable loss of aluminum; also recorded: no signs of demetalation

- demetalation ([1]; 3 h, RP-HPLC): 23%
- demetalation ([1]; 12 h, RP-HPLC): 61%
Substance: AlOH(NODA-MPAA) [compound 2]

Substance: NODA-MPAA-D-Lys(HSG)-D-Tyr-D-Lys(HSG)-NH2 [IMP485]
- presence in the bone ([2]; kit formulated IMP485, supporting in vivo stability): negligible
- clearance from the body ([2]; kit formulated IMP485): rapid clearance from the body via the kidneys
